# DAT uptake mod: changed hDAT dopamine uptake under cocaine IC80, either direction, primary screen, cocaine antagonist project, cell-based, LLC-PK1 hDAT, [14C]-dopamine uptake, MLSMR | Sodium-dependent dopamine transporter (Homo sapiens), Q01959 | LLC-PK1 hDAT cells, [14C]-dopamine uptake with cocaine IC80; actives deviate in either direction | B-score at 10 µM | 1.3% of 110,000 active;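 active = Z score or B-score, a plate-position-corrected score, falls beyond the plate's 99.7% confidence bounds, in either direction; inactive = both scores lie inside the 99.7% bounds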;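 note: scored against the spread of the other compound wells on the same plate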
# AP ELISA ortho: alternative complement pathway inhibitors, primary screen, biochemical, ELISA, human serum, orthogonally pooled compounds; inhibition, % at 5 µM; 0.08% of 62,000 active; LPS-coated ELISA, C3 deposition; tested in compound mixtures; AID 1235, 2008;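 active = inhibition above 30% in each of the two pooled mixtures holding the compound, so the lower value exceeds 30%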;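 note: 0% = serum in Mg-EGTA without compound and 100% = EDTA serum blank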
#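 Test system – human serum alternative complement pathway, C3 deposition on LPS-coated wells · Buffer or medium – diluted human serum in Mg2+-EGTA GVB++ · Compound dosing – 5 µM each compound, pools of ten, 50 µM per pool · Schedule – 1 h serum-compound exposure at 37 °C · Measured by – Anti-C3 ELISA, OD 450 nm · Read-out basis – percent inhibition of C3 deposition onto LPS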
# E coli RNAP: E. coli RNAP inhibitors, biochemical; E. coli RNA polymerase, fluorescence transcription assay; inhibition, %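 (tested at 10 µM)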; 0.2% of 62,000 active; AID 559, 2006; in the data active = inhibition above about 20%;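 note: 0% = enzyme without compound and 100% = no enzyme blank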
# D1 mod: D1 CRE-luciferase signal change, two-sided – cell-based, HEK293 D1, dopamine EC30, D1 allosteric modulator project, primary screen | D(1A) dopamine receptor (Homo sapiens), P21728 | AID 641, 2007 | B-score at 10 µM | 5.9% of 58,000 active | dopamine EC30 potentiation; actives deviate in either direction;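 active = luminescence count or its row- and column-corrected plate score outside the 99.7% band of the plate's sample wells, on either side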
# Target sequence (P21728 whole entry, looked up): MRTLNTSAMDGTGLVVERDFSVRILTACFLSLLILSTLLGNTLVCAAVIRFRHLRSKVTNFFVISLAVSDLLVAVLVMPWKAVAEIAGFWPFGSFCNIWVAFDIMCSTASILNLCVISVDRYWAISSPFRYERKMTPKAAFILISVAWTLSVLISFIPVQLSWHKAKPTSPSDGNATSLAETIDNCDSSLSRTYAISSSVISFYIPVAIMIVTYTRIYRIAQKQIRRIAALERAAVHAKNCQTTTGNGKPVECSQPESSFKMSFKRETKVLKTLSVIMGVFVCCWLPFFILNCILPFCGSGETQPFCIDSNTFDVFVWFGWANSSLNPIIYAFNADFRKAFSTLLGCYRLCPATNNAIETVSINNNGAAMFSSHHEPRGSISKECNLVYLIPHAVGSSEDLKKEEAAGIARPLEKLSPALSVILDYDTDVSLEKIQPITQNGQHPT
# HEK293 NFkB inh: inhibitors of PMA/ionomycin-induced NF-kB reporter, primary screen, antigen receptor NF-kB inhibitor project, cell-based, HEK-293 luciferase reporter, luminescence | inhibition, % at 3 µM | 0.21% of 62,000 active | AID 465, 2006 | HEK-293 NF-kB luciferase reporter;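 active = inhibition above the mean of all tested compounds plus 3 SD, cut at about 40% in these data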;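 note: 0% = stimulated DMSO wells and 100% = 10 µM reference inhibitor 5653914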
#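 System: NF-kB luciferase reporter HEK-293 cells | Replication: Single test | Control set: DMSO vs reference inhibitor | Evaluation: % inhibition | Schedule: 1 h pretreatment, 16 h stimulation, 37 °C | Probe or stimulus: PMA with ionomycin | Compound dosing: One dose, 3 µM | Detection: Luciferase luminescence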
# Active calls of the source: *; . = no result shown. Only a selection was taken, and hits are over-represented in it overall.
SMILES,DAT uptake mod,AP ELISA ortho,E coli RNAP,D1 mod,HEK293 NFkB inh
O=C(Cc1cccs1)Nc1ccccc1C(=O)O,-0.25,14,12,-1.2,2
O=C(Nc1ccc(Cl)c(C(F)(F)F)c1)[C@@H]1CC=C[C@@H]2CCN(Cc3ccc(Cl)c(Cl)c3)C(=O)[C@@H]21,-0.33,.,.,.,.
Clc1ccc2nc(N3CCNCC3)nc(-c3ccccc3)c2c1,1.7,.,4,.,.
COc1ccc(/C=N/NC(=O)Cc2csc(Nc3cccc(C(F)(F)F)c3)n2)c(OC)c1,2.7*,.,.,.,.
COc1ccc(CCn2c(N)c(C#N)c3nc4ccccc4nc32)cc1OC,0.38,13,5,-0.66,9
O=C(/C=C/c1ccccc1)NC(NC(=S)Nc1cccc(Cl)c1)C(Cl)(Cl)Cl (stereo unspecified),-7.3*,.,.,.,.
CNc1nc(C)nc(-n2nc(C)cc2C)n1,-0.78,12,1,0.9,-4
CN1C(=O)c2c(sc3c2CC(C)(C)SC3)N2CCN=C12,0.98,35*,5,0.12,17
C=CCn1c(CSCc2ccc(C)cc2)nnc1SCC(=O)NCc1ccccc1,2.1*,.,.,.,.
COc1ccc(C(=O)OCC(=O)Nc2ccc(F)c(F)c2F)cc1OC,-1.1,.,.,.,.
N#Cc1c(N2CCCCC2)nc(N)c2c(N)nc3c(c12)CC(c1ccccc1)O3 (stereo unspecified),2.1,.,.,.,.
Cc1ccc(-n2c(SCC(=O)Nc3cc(C)on3)nc3c(c2=O)SC(C)C3)cc1 (stereo unspecified),-0.32,8,9,2.3,16
CCOC(=O)C1=C(N)n2c(s/c(=C\c3cccnc3)c2=O)=C(C(=O)OCC)C1c1cccnc1 (stereo unspecified),.,-10,4,1.1,27
Cc1ccccc1OCc1nnc(SCC(=O)N2CCc3ccccc32)n1C,-8.6*,.,.,.,.
CCCn1c(Sc2nc3c(c(=O)[nH]c(=O)n3C)n2CCC)nc2c1c(=O)[nH]c(=O)n2C,1,.,.,.,.
Cc1nn(-c2ccccc2)c2sc(C(=O)OCN3C(=O)c4ccccc4C3=O)cc12,-0.017,0,7,5.3*,11
O=C(O)CSc1nnc(-c2ccc(S(=O)(=O)N3CCCC3)cc2)n1Cc1ccco1,-0.0035,12,13,-4.1*,3
CCCn1c(NCc2ccco2)nc2ccccc21,-0.017,15,8,-1.6,16
COc1cc(-c2nc3n(n2)C(c2cccc(OC)c2OC)C2=C(CCCC2=O)N3)cc(OC)c1OC (stereo unspecified),2.7*,5,0,-0.046,2
Cc1ccc(N(C(=O)C2CCC(=O)N2)C2(C(=O)NC3CCCC3)CCCCC2)cc1 (stereo unspecified),-0.9,.,.,.,.
c1ccc(Nc2c3c(nc4ncnn24)CCC3)cc1,0.18,0,4,-4.8*,6
CCn1c(SCC(=O)N2CCN(c3ccccc3F)CC2)nnc1-c1ccoc1C,2.7*,-7,8,-0.49,5
Nc1nc(NC(=O)c2cccs2)nn1-c1ccccc1,-1.6,-5,21*,-1.1,.
O=C(NCc1cccnc1)c1cc(-c2ccccc2)on1,3.6*,3,9,0.21,-9
Cc1cc2ncn(C(=O)c3c(-c4ccccc4)noc3C)c2cc1C,-2.3*,0,7,0.45,6
SMILES,DAT uptake mod,AP ELISA ortho,E coli RNAP,D1 mod,HEK293 NFkB inh
CCCCC(=O)Nc1ccc(NC(=O)C2CC2)cn1,0.87,9,8,-0.38,0
CN1CC=C2C(C#N)=C(N)C(C#N)(C#N)C(c3cccc(Cl)c3Cl)C2C1 (stereo unspecified),-0.72,-6,3,-4.7*,23
CCOc1ccc2nc(NS(=O)(=O)Cc3ccccc3)sc2c1,0.0042,.,.,.,.
CCc1ccc(N(C(=O)CNC(=O)c2cccs2)C(C(=O)NC(C)(C)C)c2cc(OC)c(OC)c(OC)c2)cc1 (stereo unspecified),0.51,.,.,.,.
CCOC(=O)C1CCCN(C(=O)c2ccc(OCC)cc2)C1 (stereo unspecified),1.5,-5,4,0.29,4
COc1ccc(OC)c(NC(=S)N2CCN(c3ccccn3)CC2)c1,-8.8*,.,.,.,.
Cc1ccc2c(c1)cc(CN(Cc1ccccc1)C(=O)N(C)C)c1nnnn12,.,-16,5,1.4,4
Cc1ccc(C2C3CN(C(C)C)CC=C3C(C#N)=C(N)C2(C#N)C#N)cc1 (stereo unspecified),.,-4,-3,-3.1*,.
CC(C)(C)Nc1nc(SCc2ccccc2)nc(N2CCOCC2)n1,-0.56,13,4,0.0031,14
COc1ccc2c(c1)sc1nc(-c3ccccc3)cn12,0.021,4,11,-7.3*,67*
